# Reference: ChEMBL document CHEMBL3525985, “Regiospecificity and stereospecificity of human UDP-glucuronosyltransferases in the glucuronidation of estriol, 16-epiestriol, 17-epiestriol, and 13-epiestradiol” (Drug Metab Dispos, 2013)
# Tests used:
# Type in all cases: ADME
# [1] = biological target: T1, UDP-glucuronosyltransferase 2B17 (Homo sapiens, UniProt O75795); assay: Drug metabolism assessed as recombinant human C-terminal His-tagged UGT2B17-mediated 13-epiestradiol-17-glucuronide formation at 200 uM after 15 to 60 mins by HPLC analysis in presence of UDPGA; details: recombinant enzyme
# T1 sequence (O75795 whole entry): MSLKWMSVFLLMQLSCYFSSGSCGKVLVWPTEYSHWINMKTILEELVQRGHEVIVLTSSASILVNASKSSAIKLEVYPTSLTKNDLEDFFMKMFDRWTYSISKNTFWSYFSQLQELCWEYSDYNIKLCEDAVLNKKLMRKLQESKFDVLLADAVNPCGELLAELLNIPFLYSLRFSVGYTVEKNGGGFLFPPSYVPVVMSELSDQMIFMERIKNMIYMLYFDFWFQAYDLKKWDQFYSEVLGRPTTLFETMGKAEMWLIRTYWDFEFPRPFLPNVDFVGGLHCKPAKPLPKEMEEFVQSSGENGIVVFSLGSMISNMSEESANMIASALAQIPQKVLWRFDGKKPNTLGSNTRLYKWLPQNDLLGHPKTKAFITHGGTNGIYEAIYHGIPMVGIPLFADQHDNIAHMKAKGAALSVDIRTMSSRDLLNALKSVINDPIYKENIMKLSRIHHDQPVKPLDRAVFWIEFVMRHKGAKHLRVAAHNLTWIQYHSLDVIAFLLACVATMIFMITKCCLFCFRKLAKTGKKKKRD
# Outline: (§1)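 Screening at a single substrate concentration of 200 μM, in triplicate. The reaction used 5 or 50 µg of UGT-enriched insect cell membranes in 50 mM phosphate pH 7.4 with 10 mM MgCl₂ and 5 mM UDPGA, 10% final DMSO. Incubation was 15–60 min at 37°C. Perchloric acid stopped the reaction and supernatants were analysed by HPLC. Controls lacked UDPGA. Rates were normalized to relative UGT expression level.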
# [2] = biological target: T2, UDP-glucuronosyltransferase 1A4 (Homo sapiens, UniProt P22310); assay: Drug metabolism assessed as recombinant human C-terminal His-tagged UGT1A4-mediated 16-epiestriol-16-glucuronide formation at 200 uM after 15 to 60 mins by HPLC analysis in presence of UDPGA; details: recombinant enzyme; outline: as §1
# T2 sequence (P22310 whole entry): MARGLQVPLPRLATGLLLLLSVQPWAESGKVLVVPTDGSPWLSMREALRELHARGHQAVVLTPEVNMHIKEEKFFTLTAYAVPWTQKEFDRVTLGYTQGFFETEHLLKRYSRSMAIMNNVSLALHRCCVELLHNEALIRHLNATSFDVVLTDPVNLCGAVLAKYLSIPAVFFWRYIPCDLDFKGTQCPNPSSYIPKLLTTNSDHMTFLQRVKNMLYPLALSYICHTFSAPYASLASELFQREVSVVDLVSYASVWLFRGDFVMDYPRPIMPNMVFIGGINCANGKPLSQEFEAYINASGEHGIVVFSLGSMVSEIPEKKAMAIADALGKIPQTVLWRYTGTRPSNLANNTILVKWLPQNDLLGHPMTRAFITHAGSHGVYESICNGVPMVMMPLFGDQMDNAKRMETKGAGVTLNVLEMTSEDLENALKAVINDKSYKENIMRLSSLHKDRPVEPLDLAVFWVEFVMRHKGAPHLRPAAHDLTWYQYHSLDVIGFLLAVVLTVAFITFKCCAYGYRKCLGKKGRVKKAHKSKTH
# [3] = biological target: T3, UDP-glucuronosyltransferase 1A10 (Homo sapiens, UniProt Q9HAW8); assay: Inhibition of recombinant human C-terminal His-tagged UGT1A10 after 15 to 60 mins by Michaelis-Menten equation analysis in presence of UDPGA
# T3 sequence (Q9HAW8 whole entry): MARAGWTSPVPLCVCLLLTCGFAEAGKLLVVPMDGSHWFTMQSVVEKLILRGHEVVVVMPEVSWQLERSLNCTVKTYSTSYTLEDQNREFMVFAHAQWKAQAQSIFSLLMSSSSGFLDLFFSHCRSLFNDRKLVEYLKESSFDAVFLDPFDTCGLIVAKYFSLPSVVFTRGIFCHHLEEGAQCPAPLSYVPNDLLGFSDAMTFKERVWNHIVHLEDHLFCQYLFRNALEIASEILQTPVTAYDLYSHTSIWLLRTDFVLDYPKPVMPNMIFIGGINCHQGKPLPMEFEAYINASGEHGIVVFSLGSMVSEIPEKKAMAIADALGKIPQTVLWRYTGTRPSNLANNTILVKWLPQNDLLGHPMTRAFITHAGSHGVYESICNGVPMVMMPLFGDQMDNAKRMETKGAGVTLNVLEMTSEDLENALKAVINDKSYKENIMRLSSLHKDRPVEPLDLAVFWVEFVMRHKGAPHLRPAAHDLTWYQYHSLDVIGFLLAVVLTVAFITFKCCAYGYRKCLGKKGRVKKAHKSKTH
# Outline: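 Kinetics with His-tagged UGT-enriched insect-cell membranes (5 or 50 µg): aglycone 0.2–300 µM in 10% DMSO, 5 mM UDPGA, 10 mM MgCl₂, 50 mM phosphate pH 7.4, 15–60 min at 37°C. Substrate consumption kept at or below 10%. Glucuronides quantified by HPLC in triplicate, rates normalized to expression, and data fitted to Michaelis-Menten.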
# [4] = Drug metabolism in human intestine microsomes assessed as estriol-3-glucuronide formation after 15 to 60 mins by Michaelis-Menten equation analysis in presence of UDPGA
# Outline: (§2)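 Pooled human intestine microsomes (6 donors), 0.5 or 10 µg, with alamethicin at 5% of total protein. Incubated with 50 mM phosphate pH 7.4, 10 mM MgCl₂, 5 mM UDPGA and 10% DMSO for 15–60 min at 37°C. Each glucuronide regioisomer quantified by HPLC, in triplicate, with substrate consumption at or below 10%.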
# Liver microsome = assay: Drug metabolism in human liver microsomes assessed as estriol-3-glucuronide formation after 15 to 60 mins by Michaelis-Menten equation analysis in presence of UDPGA
# Outline: as §2, with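 “liver” for “intestine”, “(30” for “(6”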
compound,measurement,setting,value
C[C@@]12CC[C@@H]3c4ccc(O)cc4CC[C@H]3[C@@H]1CC[C@@H]2O,Drug metabolism,[1],metabolite_detected
C[C@]12CC[C@@H]3c4ccc(O)cc4CC[C@H]3[C@@H]1C[C@H](O)[C@@H]2O [EPIESTRIOL],Drug metabolism,[2],metabolite_not_detected
same,Ki,[3],98.1 µM
C[C@]12CC[C@@H]3c4ccc(O)cc4CC[C@H]3[C@@H]1C[C@@H](O)[C@@H]2O [ESTRIOL],Km,[4],75 µM
same,Vmax,[4],839 pmol/min/mg
same,Km,Liver microsome,313 µM
same,Vmax,Liver microsome,95 pmol/min/mg
